Experimental data: ChEMBL document CHEMBL4184233, “Design and synthesis of novel dasatinib derivatives as inhibitors of leukemia stem cells” (Bioorg Med Chem Lett, 2018)
The source made the active and inactive calls. The rule behind the calls is not given here.

Columns and labels:
[1] = tested on: HL-60; assay: Growth inhibition of human HL60 cells; type: functional, cell-based
[2] = tested on: KG-1a; assay: Growth inhibition of human KG1a cells; type: functional, cell-based
[3] = tested on: K562; assay: Growth inhibition of human K562 cells; type: functional, cell-based
[4] = tested on: Mus musculus; assay: Toxicity in Kunming mouse assessed as survival rat at 1000 mg/kg, po dosed once for 2 weeks; type: organism-based; settings: in vivo, 336 h
Outline: (§1)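 Single oral dose to mice, then observed for 14 days with survival rate recorded. Doses tested were 200, 500 and 1000 mg/kg. The dasatinib comparator was given at 200 mg/kg only.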

[5] = tested on: B16-BL6; assay: Inhibition of cell migration of mouse B16-BL6 cells at 0.82 uM incubated for 24 to 48 hrs by cell wound scratch assay; type: functional, cell-based
Outline: (§2)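 Wound-scratch migration assay in mouse B16BL6 monolayers. Each compound was given at a single concentration for 2 days, and migration was compared with an untreated control group.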

[6] = Toxicity in Kunming mouse assessed as survival rat at 200 mg/kg, po dosed once for 2 weeks; type: organism-based; settings: in vivo; outline: as §1
[7] = tested on: MCF7; assay: Inhibition of colony formation in human MCF7 cells incubated for 10 days by crystal violet staining based plate cloning test; type: functional, cell-based
Outline: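 MCF-7 colony formation assay. Cells received low, middle and high concentrations (0.96/1.90/3.80 μM or 0.68/1.35/2.70 μM, depending on compound) for 10 days. Colony counts were compared with an untreated control group, with significance at P < 0.05 and P < 0.01.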

[8] = tested on: Mus musculus; assay: Toxicity in Kunming mouse assessed as survival rat at 500 mg/kg, po dosed once for 2 weeks; type: organism-based; settings: in vivo, 336 h; outline: as §1
[9] = tested on: KG-1a; assay: Potency index, ratio of IC50 for dasatinib to IC50 for test compound for growth inhibition of human KG1a cells; type: functional
[10] = tested on: B16-BL6; assay: Inhibition of cell migration of mouse B16-BL6 cells at 1.43 uM incubated for 24 to 48 hrs by cell wound scratch assay; type: functional, cell-based; outline: as §2
[11] = tested on: MCF7; settings: Homo sapiens, 7.5 uM
[12] = tested on: B16-BL6; settings: Mus musculus, 8.13 uM

SMILES | IC50 [1] [nM] | IC50 [3] [nM] | IC50 [2] [nM] | also measured
Cc1nc(Nc2ncc(-c3cn(-c4c(C)cccc4Cl)nn3)s2)cc(N2CCN(CCN=C=S)CC2)n1 | 16.6 | 36.5 | 320 | 
Cc1nc(Nc2ncc(-c3cn(-c4c(C)cccc4Cl)nn3)s2)cc(N2CCN(CCO)CC2)n1 | 4.19 | 14.1 | 140 | Activity [4]: Non-Toxic; inhibition [5]: Active; survival at 336 h [6]: 100%; inhibition [7]: Dose-dependent effect; Activity [8]: Non-Toxic
C=CC(=O)NCCN1CCN(c2cc(Nc3ncc(-c4nnc(-c5c(C)cccc5Cl)o4)s3)nc(C)n2)CC1 | 160 | 150 | 110 | 
Cc1nc(Nc2ncc(-c3nnc(-c4c(C)cccc4Cl)o3)s2)cc(N2CCN(CCO)CC2)n1 | 150 | 230 | 50 | Ratio IC50 [9]: 180; Activity [4]: Non-Toxic; survival at 336 h [6]: 100%; inhibition [10]: Active; inhibition [7]: Dose-dependent effect; Activity [8]: Non-Toxic
Cc1nc(Nc2ncc(C(=O)Nc3c(C)cccc3Cl)s2)cc(N2CCN(CCN)CC2)n1 | 0.25 | 0.72 | 25400 | 
Cc1nc(Nc2ncc(C(=O)Nc3c(C)cccc3Cl)s2)cc(N2CCN(CCO)CC2)n1 [DASATINIB] | 0.11 | 0.069 | 8980 | survival at 336 h [6]: 100%; inhibition [11]: Active; inhibition [12]: Active
C=CC(=O)NCCN1CCN(c2cc(Nc3ncc(-c4cn(-c5c(C)cccc5Cl)nn4)s3)nc(C)n2)CC1 | 5.46 | 15.1 | 250 | 
Cc1nc(Nc2ncc(-c3cn(-c4c(C)cccc4Cl)nn3)s2)cc(N2CCN(CCNC(=O)CCl)CC2)n1 | 9.82 | 17.6 | 450 | 
Cc1nc(Nc2ncc(-c3nnc(-c4c(C)cccc4Cl)o3)s2)cc(N2CCN(CCNC(=O)CCl)CC2)n1 | 2120 | 3060 | 9750 | 

Further lines, with some results ahead:

IC50 [1] [nM] | IC50 [3] [nM] | SMILES | IC50 [2] [nM] | also measured
110 | 260 | Cc1nc(Nc2ncc(-c3nnc(-c4c(C)cccc4Cl)o3)s2)cc(N2CCN(CCN)CC2)n1 | 680 | 
1.07 | 3.77 | Cc1nc(Nc2ncc(C(=O)Nc3c(C)cccc3Cl)s2)cc(N2CCN(CCN=C=S)CC2)n1 | 1960 | 
1420 | 1810 | Cc1nc(Nc2ncc(-c3nnc(-c4c(C)cccc4Cl)o3)s2)cc(N2CCN(CCN=C=S)CC2)n1 | 150 | 
0.86 | 1.67 | Cc1nc(Nc2ncc(C(=O)Nc3c(C)cccc3Cl)s2)cc(N2CCN(CCNC(=O)CCl)CC2)n1 | 13600 | 
0.26 | 0.039 | C=CC(=O)NCCN1CCN(c2cc(Nc3ncc(C(=O)Nc4c(C)cccc4Cl)s3)nc(C)n2)CC1 | 12900 | 
4.08 | 11.7 | Cc1nc(Nc2ncc(-c3cn(-c4c(C)cccc4Cl)nn3)s2)cc(N2CCN(CCN)CC2)n1 | 2060 | 
